The list is not random: actives were taken first. Their share in the collection is about 3.5%.
MrgX1 ag: human MrgX1 receptor agonism, primary screen. MrgX1-HEK293 cells, Fluo-4 calcium fluorescence, agonist mode; hits give high values. B-score at 10 µM. 310,000 compounds, 0.44% hits;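 active means calcium response B-score plate-corrected fluorescence ratio at least 3 library SD, with starting fluorescence B-score inside 5 SD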
Target sequence (Q96LB2 whole entry, looked up): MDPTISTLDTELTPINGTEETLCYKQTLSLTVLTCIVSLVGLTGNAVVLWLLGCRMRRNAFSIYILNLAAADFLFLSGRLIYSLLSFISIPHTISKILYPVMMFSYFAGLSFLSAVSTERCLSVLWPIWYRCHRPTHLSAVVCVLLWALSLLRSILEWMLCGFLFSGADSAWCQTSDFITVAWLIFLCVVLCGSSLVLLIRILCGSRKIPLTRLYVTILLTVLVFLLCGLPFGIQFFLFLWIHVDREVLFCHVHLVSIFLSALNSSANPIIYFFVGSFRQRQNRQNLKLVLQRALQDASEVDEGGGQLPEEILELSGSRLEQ
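System: HEK293 cells stably expressing human MrgX1 receptor; Dosing: test compound in the initial addition of three; Schedule: overnight plating, then 30 min 37 °C plus 30 min room-temperature dye loading; Detection: kinetic calcium dye fluorescence, Fluo-4 NW; Controls: per-plate positive and negative controls for Z′ factor.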
RGS4 pot: potentiators or activators of RGS4 | 310,000 compounds, 0.92% hits | HEK293 M3R/inducible RGS4, carbachol calcium flux Fluo4; hits give low values | B-score at 10 µM;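 active means B-score of the integrated calcium signal more than 4 SD below the library mean, with starting fluorescence not abnormally high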;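 further: negative B-score means reduced calcium response which marks RGS4 activation or potentiation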
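Material: M3R-expressing HEK293 line, RGS4 induced by doxycycline | Schedule: Overnight RGS4 induction, 30 min dye load 37 °C, 20 min compound RT | Measured by: Fluo4 fluorescence kinetic imaging of calcium | Read-out: Integrated calcium ratio converted to B score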
MrgX1 PAM: allosterically activates human MrgX1 receptor signaling; AID 588675; 310,000 compounds, 0.63% hits; Q96LB2; MrgX1-HEK293, Fluo-4 calcium flux, FDSS; hits give high values; B-score at 10 µM;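 active means plate-corrected calcium response at least 3 library SD above typical, normal starting fluorescence, not activating the receptor alone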;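 further: compound read alongside a low EC10 to EC30 dose of BAM8-22 agonist; peak minus trough fluorescence over baseline measured at the second addition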
RGS4 block: human RGS4 inhibition; P49798; HEK293 M3R/RGS4 inducible, Fluo-4 calcium flux; hits give high values; triggered by carbachol at its EC20; B-score at 10 µM; 310,000 compounds, 0.45% hits; AID 463165;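 active means B-score, a plate-corrected calcium signal, over three deviations above library mean, with baseline fluorescence within five deviations of library mean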;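 further: RGS4 expression induced by doxycycline in cells with stable M3 receptor; B-score is computed from the integrated fluorescence ratio over baseline after carbachol; higher B-score means a larger calcium signal and so more RGS4 inhibition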
Target sequence (P49798 whole entry, looked up): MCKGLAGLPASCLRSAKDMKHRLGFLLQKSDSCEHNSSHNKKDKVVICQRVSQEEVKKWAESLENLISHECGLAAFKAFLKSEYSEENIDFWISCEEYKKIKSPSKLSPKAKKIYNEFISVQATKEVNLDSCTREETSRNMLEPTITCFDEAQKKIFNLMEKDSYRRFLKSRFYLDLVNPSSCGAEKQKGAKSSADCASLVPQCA
MrgX1 antag: antagonists of human MrgX1 receptor. B-score at 10 µM. MRGX1-HEK293 calcium flux, Fluo-4, BAM8-22 antagonism; hits give low values. Q96LB2. 310,000 compounds, 1.3% hits;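 active means calcium-response B-score plate-corrected more than 3 library SD below zero, starting fluorescence within 5 deviations, no agonist response on first addition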;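 further: peak minus trough fluorescence over baseline after final BAM8-22 challenge near maximal dose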
MrgX1 ant reconf: confirmation of human MrgX1 receptor antagonists; shares compounds with MrgX1 antag; MrgX1-HEK293, BAM8-22 calcium flux, Fluo-4; hits give low values; remaining BAM8-22 calcium response % of control (hits give low values), % at 10 µM; 2,300 compounds, 19% hits; AID 602420;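 active means remaining agonist calcium response no higher than 100% minus 3 SD of agonist-only control wells, with starting fluorescence near control levels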;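 further: agonist BAM8-22 given at a near maximal EC90 to ECmax level; peak minus minimum fluorescence divided by baseline after agonist addition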
HEK293 Ca flux: MrgX1 antagonist counter-screen hit in parental HEK293 cells. shares compounds with MrgX1 antag. Fluo-4 calcium fluorescence, FDSS. fluorescence ratio F(max-min)/F0 at 10 µM. 4,000 compounds, 2% hits. AID 624111;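 active means duplicate-averaged calcium fluorescence ratio at least three times the standard deviation of buffer wells, a nonspecific response in parental cells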
HEK293 Ca counter: MrgX1 allosteric activator counter-screen hit in parental HEK293 cells; shares compounds with MrgX1 antag; parental HEK293 calcium flux, Fluo-4 fluorescence ratio; hits give high values; fluorescence ratio F(max-min)/F0 at 10 µM; 4,000 compounds, 0.4% hits; AID 624114;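 active means calcium fluorescence ratio, averaged over duplicates, at least 3 SD of the buffer-well ratio, meaning a nonspecific response in receptor-free cells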;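 further: untransfected parental HEK293 lacking MrgX1 used as counterscreen for MrgX1 allosteric activators; fluorescence change taken during the second addition on a kinetic imager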
HEK293 Ca cntr2: MrgX1 activator counter-screen hit in parental HEK293 cells | shares compounds with MrgX1 antag | Fluo-4 calcium fluorescence (FDSS); hits give high values | fluorescence ratio F(max-min)/F0 at 10 µM | 4,000 compounds, 8.7% hits | AID 624115;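 active means calcium fluorescence ratio at least three times the spread of buffer wells, meaning a non-specific response in parental cells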
Hits are given with their value; n = inactive; x = no result given.

SMILES	MrgX1 ag	RGS4 pot	MrgX1 PAM	RGS4 block	MrgX1 antag	MrgX1 ant reconf	HEK293 Ca flux	HEK293 Ca counter	HEK293 Ca cntr2
CC1CCCCN1S(=O)(=O)c1ccc(C(=O)Nc2nnc(-c3ccncc3)o2)cc1 (stereo not given)	n	n	n	n	n	x	x	x	x
CS(=O)(=O)N1CCC2(CC1)OCCN2S(=O)(=O)c1ccccc1	n	n	n	n	-6.9	n	n	n	n
CCOc1ccccc1NC(=O)C(C)SCc1ccccc1 (stereo not given)	n	n	n	n	n	x	x	x	x
N#CC(C#N)=C1C=CC=CN1/C(=C\c1ccco1)C(=O)c1ccccc1	n	x	n	x	n	x	x	x	x
Cc1ccc(N=Cc2cc3c(cc2O)OC(N)=C(C#N)C3c2ccccc2)cc1 (stereo not given)	n	n	n	n	-9.79	80.0%	n	n	n
Cc1onc(-c2c(F)cccc2Cl)c1C(=O)Nc1nccs1	n	n	n	n	-4.6	n	n	n	n
Nc1nc2n(n1)C(c1ccco1)CC(c1ccc(Cl)cc1)N2 (stereo not given)	n	n	n	n	-6.3	n	n	n	n
CCOC(=O)[C@@H]1[C@H]2COc3ccc(Br)cc3[C@@H]2N2C(=O)N(c3ccc(OC)cc3)C(=O)[C@]12C	n	n	n	n	n	x	x	x	x
O=S1(=O)CCOC[C@H](c2ccccc2)N1Cc1ccccc1F	n	n	n	n	-6.5	n	n	n	n
O=C(CCS(=O)(=O)c1ccccc1)Nc1cccc(-c2nc3ccccc3s2)c1	n	n	n	n	-6.2	84%	n	n	n
CC(OC(=O)c1cc(S(=O)(=O)N(C)C)ccc1N1CCCC1)C(=O)NCc1ccccc1 (stereo not given)	n	n	n	n	n	x	x	x	x
Cc1ccc(O)c(NC(=S)NC(=O)Cc2ccc(Cl)cc2)c1	n	-7.5	n	n	-24	27%	n	n	n
CC1CCCCC1NC(=O)c1cccc(S(=O)(=O)N2CCN(Cc3ccccc3)CC2)c1 (stereo not given)	n	n	n	n	-6.1	n	n	n	n
CCCCn1cnc2c(c(-c3ccccc3)c(-c3ccccc3)n2Cc2ccco2)c1=N	n	n	n	n	-14	n	n	n	n
O=C(O)c1ccc(NC(=S)NC(=O)c2ccc(-c3ccccc3)cc2)cc1	n	n	n	n	-5.2	82%	n	n	n
Cc1nc(N2CCN(C(=O)c3cnccn3)CC2)c2c3c(sc2n1)CC(C(C)(C)C)CC3 (stereo not given)	n	n	n	n	n	x	x	x	x
Cc1ccc(Cc2c(C)nc3nc(SCC(=O)NCCCN4CCOCC4)nn3c2C)cc1	n	n	n	n	n	x	x	x	x
COC(=O)c1ccc(C)c(NS(=O)(=O)c2cn(C)nc2C)c1	n	n	n	n	n	x	x	x	x
CN1CCC(Oc2ccccc2Sc2ccc(C(F)(F)F)cc2)CC1	n	n	n	n	n	x	x	x	x
O=C(OCc1nnc(-c2ccccc2)o1)C1CC(=O)N(c2ccccc2)C1 (stereo not given)	n	n	n	n	n	x	x	x	x
Oc1ccc(C=Nc2cccc3ccccc23)c(O)c1	n	n	n	n	n	x	x	x	x
CC(=O)c1sc2nc(-c3cccs3)cc(C(F)(F)F)c2c1N	n	n	n	n	-10	n	n	n	n
Cc1ccc(OCC(=O)N/N=C2/SCC(=O)N2Cc2ccccc2)cc1	n	n	n	n	-21	n	n	n	n
Cc1ccc(-c2nc3ccccc3[nH]2)cc1NC(=O)c1ccc2c(c1)OCO2	n	n	n	n	n	x	x	x	x
Cc1ccc(NC(=O)CCc2nnc3ccc(N4CCC(C)CC4)nn23)nc1	n	n	n	n	-7.35	n	n	n	n
CC1CCCN(C(=O)c2cn(-c3ccccc3)nc2-c2cccnc2)C1 (stereo not given)	n	n	n	n	-6.83	n	n	n	n
COc1ccc(OC)c(N=CC2=C(O)CC(C)(C)CC2=O)c1	n	n	n	n	n	x	x	x	x

From PubChem BioAssay
